In the library only some 5.9% were active in any assay of this set; here they are far more common.
IDH1 mut inh – inhibitors of human IDH1 R132H; O75874; IDH1 R132H reductase, diaphorase/resazurin fluorescence, 60 min; inhibition, % at 10 µM; hit rate 0.18% among 70,000; in the data active = inhibition above about 34%; inconclusive = no clear call, values can overlap the other calls; inactive = below about 11%;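 also: 0% = DMSO and 100% = no enzyme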
Target sequence (O75874 whole entry R132H): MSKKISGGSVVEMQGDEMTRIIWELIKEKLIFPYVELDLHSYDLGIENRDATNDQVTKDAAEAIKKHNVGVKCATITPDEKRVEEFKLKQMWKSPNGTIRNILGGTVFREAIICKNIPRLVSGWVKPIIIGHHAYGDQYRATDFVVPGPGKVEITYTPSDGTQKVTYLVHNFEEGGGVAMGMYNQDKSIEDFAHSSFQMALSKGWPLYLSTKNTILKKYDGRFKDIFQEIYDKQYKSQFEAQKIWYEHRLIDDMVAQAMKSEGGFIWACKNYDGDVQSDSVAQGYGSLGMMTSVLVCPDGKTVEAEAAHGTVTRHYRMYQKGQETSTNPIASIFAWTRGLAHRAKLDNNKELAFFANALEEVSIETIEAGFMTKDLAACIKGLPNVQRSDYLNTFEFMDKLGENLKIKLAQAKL
Pf Dd2 inh – blocks growth of Plasmodium falciparum Dd2 parasites; hit rate 2.3% among 94,000; activity change, % at 10 µM; P. falciparum Dd2 growth, SYBR Green, 72 h; stronger effect = lower value; in the data active = activity change below about -80%; inconclusive = no clear call, values can overlap the other calls
Tcruzi prolif – T. cruzi proliferation inhibition. T. cruzi beta-gal in NIH3T3, GalScreen luminescence, 90 h. inhibition, % at 8.34 µM. hit rate 5.9% among 77,000. AID 624255;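 active = mean inhibition above about 93%, with at least 55% of replicates each passing it, limit read from the data, passing the limit was not always enough; inconclusive = only one of those two conditions holds; inactive = neither condition holds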
GASC1 inh – KDM4C (human) demethylase inhibition. Q9H3R0. inhibition, % at 12.5 µM. hit rate 0.15% among 96,000. GST-KDM4C 2-372, H3K9me3 peptide, LANCE TR-FRET;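 active = mean replicate inhibition above about 25%, with at least 55% of replicates also reaching it, limit read from the data, passing the limit was not always enough; inconclusive = only one of those two conditions met; inactive = neither condition met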
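Material: N-terminal GST-fused human GASC-1 (KDM4C) fragment, residues 2-372. Input: 10 nM enzyme. Incubation: enzyme reaction 30 min, then detection 60 min, both room temperature. Doses: one test concentration per compound. Read-out basis: inhibition from TR-FRET ratio decrease. Detection: LANCE TR-FRET, excitation 340 nm, emissions 618 and 671 nm.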
Numbers without * were called inactive; ? = inconclusive; / = no result given.

SMILES	IDH1 mut inh	Pf Dd2 inh	Tcruzi prolif	GASC1 inh
C[C@@H]1CN([C@@H](C)CO)C(=O)c2cc(NC(=O)Nc3ccc(C(F)(F)F)cc3)ccc2O[C@H]1CN(C)C(=O)Nc1cccc2ccccc12	2	-87*	-43	1
CO[C@@H]1CN(C)C(=O)c2cc(NC(=O)c3nc4ccccc4s3)ccc2OC[C@H](C)NC[C@H]1C	0	-85*	-34	6
COc1ccc2c3c([nH]c2c1)[C@@H](CO)N(Cc1cccc(F)c1)CC31CN(C(C)=O)C1	/	-85*	/	1
C[C@@H]1CN([C@@H](C)CO)C(=O)c2c(c3ccccc3n2C)-c2ccccc2CO[C@H]1CN(C)Cc1ccc(Cl)c(Cl)c1	/	-91*	/	-3
COCc1cn([C@@H]2C[C@@H]3O[C@@H](CO)CC[C@@H]3O[C@@H]2CCc2ccc(-c3ccc(OC)cc3)cc2)nn1	/	-84*	/	/
O=C(O)CC(C(=O)Nc1ccc(Cl)cc1)N1CCCC1 (stereo not given)	3	/	/	/
C[C@@H]1CN([C@H](C)CO)C(=O)c2cc(NC(=O)Cc3ccccc3)ccc2O[C@@H](C)CCCCO[C@H]1CN(C)Cc1ccc(Cl)c(Cl)c1	3	-84*	91	1
C[C@H]1CN([C@@H](C)CO)S(=O)(=O)c2ccc(C#Cc3ccc(F)cc3)cc2O[C@H]1CN(C)C(=O)NC1CCCCC1	/	-37	71	1
CCCN1C[C@H](C)[C@@H](OC)CN(C)C(=O)c2ccc(NC(=O)Nc3cccc(F)c3)cc2OC[C@H]1C	1	-52	-62	1
CCc1ccccc1NC(=O)C(C)n1cc([N+](=O)[O-])cn1 (stereo not given)	0	/	/	/
CC(C)N(Cc1nc(-c2ccc(Cl)cc2)no1)S(=O)(=O)c1ccc(F)cc1	0	/	/	/
COc1ccc(-c2nnc(SCc3nc4ccccc4c(=O)[nH]3)n2C)cc1	0	/	/	/
CC(C)(Oc1ccc(Cl)cc1)C(=O)Nc1cccc(-c2nc3ncccc3o2)c1	0	/	/	/
Cc1ccc(-c2ccc([C@H]3[C@@H](CO)N4C(=O)CN(C(=O)Nc5cccc(F)c5)C[C@H]34)cc2)cc1	/	-84*	/	-2
CCCNC(=O)Nc1ccc2c(c1)OC[C@@H](C)N(C(=O)C1CCC1)C[C@@H](C)[C@@H](OC)CN(C)C2=O	85*	/	23	62*
N#Cc1ccccc1CSc1nc(N)cc(=O)[nH]1	1	/	/	/
COC(=O)c1c(C)oc2ccc(N(C(=O)c3ccncc3)S(=O)(=O)c3ccc(F)cc3C)cc12	0	/	/	/
C[C@H](CO)N1C[C@H](C)[C@@H](CN(C)S(=O)(=O)c2cccs2)OCCCC[C@H](C)Oc2ccc(NC(=O)NC3CCCCC3)cc2C1=O	/	-46	76	1
COc1ccc(S(=O)(=O)Nc2ccc3c(c2)CC(=O)N([C@@H](C)CO)C[C@H](C)[C@H](CN(C)S(=O)(=O)c2ccc(OC)cc2)O3)cc1	-3	-86*	3	-5
CS(=O)(=O)N(CC(=O)Nc1ccc(Br)cc1)c1ccc(Cl)cc1Cl	0	/	/	/
O=C(Nc1ccc(F)cc1)N1CCCCN2[C@@H](CO)[C@@H](c3ccc(-c4ccncc4)cc3)[C@@H]2C1	/	-17	72	-2
COCC#Cc1ccc([C@@H]2[C@@H](CO)N3CCCCN(S(=O)(=O)c4ccccc4F)C[C@H]23)cc1	/	-53	87	/
C[C@@H]1CN([C@@H](C)CO)C(=O)c2cc(NC(=O)C3CCCCC3)ccc2O[C@@H](C)CCCCO[C@H]1CN(C)S(=O)(=O)c1ccc(Cl)cc1	/	-83*	87	/
C[C@@H]1CN([C@@H](C)CO)C(=O)Cc2cc(NC(=O)Nc3ccccc3)ccc2O[C@@H]1CN(C)Cc1ccc2c(c1)OCO2	0	-16	83	4
C[C@@H]1CN([C@@H](C)CO)C(=O)Cc2cc(NC(=O)Nc3ccccc3)ccc2O[C@H]1CN(C)Cc1ccc2c(c1)OCO2	0	-88*	3	4
Cc1noc(C)c1S(=O)(=O)Nc1ccc2c(c1)C(=O)N([C@H](C)CO)C[C@@H](C)[C@@H](CN(C)C(=O)NC1CCCCC1)OCCCC[C@@H](C)O2	/	-84*	-55	-2
Cc1ccc(S(=O)(=O)N(C)C[C@H]2Oc3ccc(NC(=O)c4ccncc4)cc3C(=O)N([C@@H](C)CO)C[C@@H]2C)cc1	-6	-88*	13	-3

Bioassay records deposited in PubChem BioAssay by Broad Institute.
